Measured values reported in ChEMBL document CHEMBL1138784, “Rational design, synthesis, and biological evaluation of bis(pyrimido[5,6,1-de]acridines) and bis(pyrazolo[3,4,5-kl]acridine-5-carboxamides) as new anticancer agents” (J Med Chem, 2004).

Tests used:
[1] = Cytotoxicity against human H460M cancer cell line was determined after 144 hr; assay type: functional, cell-based; conditions: Cancer cell lines
Procedure, shortened: (§1)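 MTT colorimetric assay. Cells seeded by growth characteristics and preincubated 24 h, then exposed to drug for 1 h or 144 h at 37 °C, 5% CO2. H460M, MKN45 and PC-3 were grown in RPMI 1640 with 10% FCS. HCT116 was grown in D-MEM with 10% FBS and 2 mM glutamine.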

MKN-45 = experiment: Cytotoxicity against human MKN45 cancer cell line was determined after 144 hr; assay type: functional, cell-based; conditions: MKN-45, 144 h; procedure, shortened: as §1
LoVo [2] = experiment: Ratio of IC50 against sensitive LoVo cell line and that of doxorubicin resistance LoVo cell line was determined after 1 hr exposure; assay type: functional, Homo sapiens
LoVo [3] = experiment: Cytotoxicity against doxorubicin resistant LoVo cell line was determined against 144 hrs; assay type: functional, cell-based; conditions: Homo sapiens
Procedure, shortened: (§2)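 MTT assay on doxorubicin-sensitive LoVo and resistant LoVo/Dx cells, 24 h preincubation, then 1 h or 144 h drug exposure at 37 °C, 5% CO2. IC50 in nM. Resistance index is IC50 on LoVo/Dx divided by IC50 on LoVo.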

Nucleic Acid = experiment: Binding site preference is determined as the ratio of Poly (dA-dT)2 to Poly (dG-dC)2; assay type: nucleic-acid assay
Procedure, shortened: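 Ethidium displacement fluorometry at pH 7.0 (10 mM Na2HPO4, 10 mM NaH2PO4, 1 mM EDTA) with 1.26 μM ethidium bromide and 1 μM [poly(dA-dT)]2 or [poly(dG-dC)]2, 20 °C. Ex 546 nm, em 595 nm, drug added serially from a DMSO stock. Preference taken from the [AT]/[GC] ratio of C50 values, counted significant only below 0.7 or above 1.3.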

SNB-19 [4] = experiment: Percent growth of CNS SNB-19 cell line was determined at 10e-5 M concentration after 48 hr of exposing; assay type: functional, Homo sapiens
Procedure, shortened: (§3)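 NCI sulforhodamine B screen. Cells seeded by growth rate, 24 h drug-free, then 48 h exposure to 10^-8, 10^-6 or 10^-5 M. Protein-stain optical density expressed as percent growth relative to untreated control (100%); negative values indicate cell kill.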

HCT-116 = experiment: Cytotoxicity against human HCT116 cancer cell line was determined after 144 hr; assay type: functional, cell-based; conditions: HCT-116, 144 h; procedure, shortened: as §1
DU-145 [5] = experiment: Percent growth of prostate DU-145 cell line was determined at 10e-6 M concentration after 48 hr of exposing; assay type: functional, Homo sapiens
DU-145 [6] = experiment: Percent growth of prostate DU-145 cell line was determined at 10e-8 M concentration after 48 h of exposing; assay type: functional, Homo sapiens
[7] = Percent growth of melanoma LOX IMV1 cell line was determined at 10e-5 M concentration after 48 hr of exposing; assay type: functional, Homo sapiens; procedure, shortened: as §3
[8] = Percent growth of melanoma LOX IMV1 cell line was determined at 10e-6 M concentration after 48 hr of exposing; assay type: functional, Homo sapiens; procedure, shortened: as §3
[9] = Percent growth of melanoma LOX IMV1 cell line was determined at 10e-8 M concentration after 48 hr of exposing; assay type: functional, Homo sapiens; procedure, shortened: as §3
LoVo [10] = experiment: (§4) Cytotoxicity against doxorubicin resistant LoVo cell line was determined against 1 hour; assay type: functional, cell-based; conditions: Homo sapiens; procedure, shortened: as §2
PC-3 = experiment: Cytotoxicity against human PC3 cancer cell line was determined after 144 hr; assay type: functional, cell-based; conditions: PC-3, 144 h; procedure, shortened: as §1
LoVo [11] = experiment: Cytotoxicity against human LoVo cancer cell line was determined after 144 hr; assay type: functional, cell-based; procedure, shortened: as §2
SNB-19 [12] = experiment: Percent growth of CNS SNB-19 cell line was determined at 10e-6 M concentration after 48 hr of exposing; assay type: functional, Homo sapiens; procedure, shortened: as §3
SNB-19 [13] = experiment: Percent growth of CNS SNB-19 cell line was determined at 10e-8 M concentration after 48 hr of exposing; assay type: functional, Homo sapiens; procedure, shortened: as §3
786-0 [14] = experiment: Percent growth of renal 786-O cell line was determined at 10e-5 M concentration after 48 hr of exposing; assay type: functional, Homo sapiens; procedure, shortened: as §3
786-0 [15] = experiment: Percent growth of renal 786-O cell line was determined at 10e-6 M concentration after 48 h of exposing; assay type: functional, Homo sapiens; procedure, shortened: as §3
786-0 [16] = experiment: Percent growth of renal 786-O cell line was determined at 10e-8 M concentration after 48 h of exposing; assay type: functional, Homo sapiens; procedure, shortened: as §3
MCF7 [17] = experiment: Percent growth of breast MCF-7 cell line was determined at 10e-6 M concentration after 48 h of exposing; assay type: functional, Homo sapiens
MCF7 [18] = experiment: Percent growth of breast MCF-7 cell line was determined at 10e-8 M concentration after 48 hr of exposing; assay type: functional, Homo sapiens
SW-620 [19] = experiment: Percent growth of colon SW-620 cell line was determined at 10e-5 M concentration after 48 hr of exposing; assay type: functional, Homo sapiens; procedure, shortened: as §3
SW-620 [20] = experiment: Percent growth of colon SW-620 cell line was determined at 10e-6 M concentration after 48 hr of exposing; assay type: functional, Homo sapiens; procedure, shortened: as §3
SW-620 [21] = experiment: Percent growth of colon SW-620 cell line was determined at 10e-8 M concentration after 48 hr of exposing; assay type: functional, Homo sapiens; procedure, shortened: as §3
NCI-H460 [22] = experiment: Percent growth of lung NCI-H460 cell line was determined at 10e-5 M concentration after 48 hr of exposing; assay type: functional, Homo sapiens; procedure, shortened: as §3
NCI-H460 [23] = experiment: Percent growth of lung NCI-H460 cell line was determined at 10e-6 M concentration after 48 hr of exposing; assay type: functional, Homo sapiens; procedure, shortened: as §3
NCI-H460 [24] = experiment: Percent growth of lung NCI-H460 cell line was determined at 10e-8 M concentration after 48 hr of exposing; assay type: functional, Homo sapiens; procedure, shortened: as §3
MOLT-4 [25] = experiment: Percent growth of leukemia MOLT-4 cell line was determined at 10e-5 M concentration after 48 hr of exposing; assay type: functional, Homo sapiens; procedure, shortened: as §3
MOLT-4 [26] = experiment: Percent growth of leukemia MOLT-4 cell line was determined at 10e-6 M concentration after 48 h of exposing; assay type: functional, Homo sapiens; procedure, shortened: as §3
MOLT-4 [27] = experiment: Percent growth of leukemia MOLT-4 cell line was determined at 10e-8 M concentration after 48 hr of exposing; assay type: functional, Homo sapiens; procedure, shortened: as §3
OVCAR-4 [28] = experiment: Percent growth of ovarian OVCAR-4 cell line was determined at 10e-5 M concentration after 48 hr of exposing; assay type: functional, Homo sapiens; procedure, shortened: as §3
OVCAR-4 [29] = experiment: Percent growth of ovarian OVCAR-4 cell line was determined at 10e-6 M concentration after 48 hr of exposing; assay type: functional, Homo sapiens; procedure, shortened: as §3
OVCAR-4 [30] = experiment: Percent growth of ovarian OVCAR-4 cell line was determined at 10e-8 M concentration after 48 hr of exposing; assay type: functional, Homo sapiens; procedure, shortened: as §3
DU-145 [31] = experiment: Percent growth of prostate DU-145 cell line was determined at 10e-5 M concentration after 48 hr of exposing; assay type: functional, Homo sapiens
[32] = Cytotoxicity against human LoVo cancer cell line was determined after 1 hr; assay type: cell-based; procedure, shortened: as §2
[33] = Cytotoxicity against human H460M cancer cell line was determined after 1 hr; assay type: cell-based; conditions: Cancer cell lines; procedure, shortened: as §1
[34] = Cytotoxicity against human MKN45 cancer cell line was determined after 1 hr; assay type: cell-based; conditions: Cancer cell lines; procedure, shortened: as §1
[35] = Cytotoxicity against human HCT116 cancer cell line was determined after 1 hr; assay type: cell-based; conditions: HCT-116, 1 h; procedure, shortened: as §1
HT-29 = experiment: Cytotoxicity is determined as the concentration required to inhibit the growth of human colon adenocarcinoma (HT-29) cell line; assay type: functional, cell-based
MCF7 [36] = experiment: Percent growth of breast MCF-7 cell line was determined at 10e-5 M concentration after 48 hr of exposing; assay type: functional, Homo sapiens
[37] = Cytotoxicity against human PC3 cancer cell line was determined after 1 hr; assay type: cell-based; conditions: Cancer cell lines; procedure, shortened: as §1
[38] = as §4; assay type: cell-based; conditions: Homo sapiens; procedure, shortened: as §2

SMILES: CN(C)CCN1Nc2c3ccccc3nc3c(C(=O)NCCCN(C)CCCNC(=O)c4ccc5c6c(c7ccccc7nc46)NN5CCN(C)C)ccc1c23
- IC50 [1]: 4.4 nM
- IC50 (MKN-45): 0.6 nM
- Resistance index (LoVo [2]): 24
- IC50 (LoVo [3]): 400 nM
- Binding site preference (Nucleic Acid): 2.1
- Growth (SNB-19 [4]): -31%
- IC50 (HCT-116): 19 nM
- Growth (DU-145 [5]): -23%
- Growth (DU-145 [6]): 25%
- Growth [7]: -57%
- Growth [8]: 5%
- Growth [9]: 22%
- IC50 (LoVo [10]): 3600 nM
- IC50 (PC-3): 6 nM
- IC50 (LoVo [11]): 1.1 nM
- Growth (SNB-19 [12]): -7%
- Growth (SNB-19 [13]): 40%
- Growth (786-0 [14]): -48%
- Growth (786-0 [15]): 5%
- Growth (786-0 [16]): 30%
- Growth (MCF7 [17]): 2%
- Growth (MCF7 [18]): 18%
- Growth (SW-620 [19]): -45%
- Growth (SW-620 [20]): 14%
- Growth (SW-620 [21]): 37%
- Growth (NCI-H460 [22]): -53%
- Growth (NCI-H460 [23]): -6%
- Growth (NCI-H460 [24]): 12%
- Growth (MOLT-4 [25]): -27%
- Growth (MOLT-4 [26]): 7%
- Growth (MOLT-4 [27]): 28%
- Growth (OVCAR-4 [28]): -40%
- Growth (OVCAR-4 [29]): -17%
- Growth (OVCAR-4 [30]): 41%
- Growth (DU-145 [31]): -40%
- IC50 [32]: 150 nM
- IC50 [33]: 7.2 nM
- IC50 [34]: 6.8 nM
- IC50 [35]: 12 nM
- IC50 (HT-29): 3 nM
- Growth (MCF7 [36]): -35%
- IC50 [37]: 12 nM

SMILES: COc1ccc2c(c1)c(=O)c1c(NCCCN(C)CCCNc3ccc4c(=O)n(CCN(C)C)c(=O)n5c6ccc(OC)cc6c(=O)c3c45)ccc3c(=O)n(CCN(C)C)c(=O)n2c31
- IC50 [1]: < 0.001 nM
- IC50 (MKN-45): 0.0028 nM
- Resistance index (LoVo [2]): 4.2
- IC50 (LoVo [3]): 7.6 nM
- Binding site preference (Nucleic Acid): 2.1
- Growth (SNB-19 [4]): -48%
- IC50 (HCT-116): 0.66 nM
- Growth (DU-145 [5]): 3%
- Growth (DU-145 [6]): 40%
- Growth [7]: -91%
- Growth [8]: -34%
- Growth [9]: 26%
- IC50 (PC-3): 1.2 nM
- IC50 [38]: 76 nM
- IC50 (LoVo [11]): 0.95 nM
- Growth (SNB-19 [12]): 14%
- Growth (SNB-19 [13]): 38%
- Growth (786-0 [14]): -79%
- Growth (786-0 [15]): 10%
- Growth (786-0 [16]): 37%
- Growth (MCF7 [17]): -3%
- Growth (MCF7 [18]): 39%
- Growth (SW-620 [19]): -49%
- Growth (SW-620 [20]): -2%
- Growth (SW-620 [21]): 30%
- Growth (NCI-H460 [22]): -87%
- Growth (NCI-H460 [23]): -20%
- Growth (NCI-H460 [24]): 14%
- Growth (MOLT-4 [25]): -62%
- Growth (MOLT-4 [26]): -33%
- Growth (MOLT-4 [27]): 6%
- Growth (OVCAR-4 [28]): -72%
- Growth (OVCAR-4 [29]): -37%
- Growth (OVCAR-4 [30]): 0%
- Growth (DU-145 [31]): -66%
- IC50 [32]: 18 nM
- IC50 [33]: 0.06 nM
- IC50 [34]: 0.05 nM
- IC50 [35]: 0.85 nM
- IC50 (HT-29): < 0.1 nM
- Growth (MCF7 [36]): -63%
- IC50 [37]: 4.7 nM
